Data published in ChEMBL document CHEMBL2331285, “Optimization of 3,5-dimethylisoxazole derivatives as potent bromodomain ligands” (J Med Chem, 2013).
Active and inactive are the calls of the source. No cut-off for these calls is given here.

How the values were obtained:
A549 = assay: Cytotoxicity against human A549 cells after 72 hrs by MTS assay; type: functional, cell-based; details: A549, 72 h
U2OS = assay: Cytotoxicity against human U2OS cells after 24 hrs by WST-1 assay; type: functional, cell-based
NCI-H1975 [1] = assay: Cytotoxicity against human NCI-H1975 cells after 10 to 14 days by crystal violet staining based clonogenic survival assay; type: functional, cell-based
HeLa = assay: Cytotoxicity against human HeLa cells after 24 hrs by WST-1 assay; type: functional, cell-based
NCI-H1975 [2] = assay: Cytotoxicity against human NCI-H1975 cells after 72 hrs by MTS assay; type: functional, cell-based; details: NCI-H1975, 72 h
[3] = target: Bromodomain-containing protein 4 (Homo sapiens, UniProt O60885); assay: Binding affinity to human BRD4 bromodomain 1 using H4Ac4 peptide by amplified luminescent proximity homogeneous assay
CREB-binding protein = CREB-binding protein (Homo sapiens, UniProt Q92793); assay: Binding affinity to CREBBP bromodomain (unknown origin) using H3K56Ac peptide by amplified luminescent proximity homogeneous assay
Chain of CREB-binding protein (Q92793 whole entry): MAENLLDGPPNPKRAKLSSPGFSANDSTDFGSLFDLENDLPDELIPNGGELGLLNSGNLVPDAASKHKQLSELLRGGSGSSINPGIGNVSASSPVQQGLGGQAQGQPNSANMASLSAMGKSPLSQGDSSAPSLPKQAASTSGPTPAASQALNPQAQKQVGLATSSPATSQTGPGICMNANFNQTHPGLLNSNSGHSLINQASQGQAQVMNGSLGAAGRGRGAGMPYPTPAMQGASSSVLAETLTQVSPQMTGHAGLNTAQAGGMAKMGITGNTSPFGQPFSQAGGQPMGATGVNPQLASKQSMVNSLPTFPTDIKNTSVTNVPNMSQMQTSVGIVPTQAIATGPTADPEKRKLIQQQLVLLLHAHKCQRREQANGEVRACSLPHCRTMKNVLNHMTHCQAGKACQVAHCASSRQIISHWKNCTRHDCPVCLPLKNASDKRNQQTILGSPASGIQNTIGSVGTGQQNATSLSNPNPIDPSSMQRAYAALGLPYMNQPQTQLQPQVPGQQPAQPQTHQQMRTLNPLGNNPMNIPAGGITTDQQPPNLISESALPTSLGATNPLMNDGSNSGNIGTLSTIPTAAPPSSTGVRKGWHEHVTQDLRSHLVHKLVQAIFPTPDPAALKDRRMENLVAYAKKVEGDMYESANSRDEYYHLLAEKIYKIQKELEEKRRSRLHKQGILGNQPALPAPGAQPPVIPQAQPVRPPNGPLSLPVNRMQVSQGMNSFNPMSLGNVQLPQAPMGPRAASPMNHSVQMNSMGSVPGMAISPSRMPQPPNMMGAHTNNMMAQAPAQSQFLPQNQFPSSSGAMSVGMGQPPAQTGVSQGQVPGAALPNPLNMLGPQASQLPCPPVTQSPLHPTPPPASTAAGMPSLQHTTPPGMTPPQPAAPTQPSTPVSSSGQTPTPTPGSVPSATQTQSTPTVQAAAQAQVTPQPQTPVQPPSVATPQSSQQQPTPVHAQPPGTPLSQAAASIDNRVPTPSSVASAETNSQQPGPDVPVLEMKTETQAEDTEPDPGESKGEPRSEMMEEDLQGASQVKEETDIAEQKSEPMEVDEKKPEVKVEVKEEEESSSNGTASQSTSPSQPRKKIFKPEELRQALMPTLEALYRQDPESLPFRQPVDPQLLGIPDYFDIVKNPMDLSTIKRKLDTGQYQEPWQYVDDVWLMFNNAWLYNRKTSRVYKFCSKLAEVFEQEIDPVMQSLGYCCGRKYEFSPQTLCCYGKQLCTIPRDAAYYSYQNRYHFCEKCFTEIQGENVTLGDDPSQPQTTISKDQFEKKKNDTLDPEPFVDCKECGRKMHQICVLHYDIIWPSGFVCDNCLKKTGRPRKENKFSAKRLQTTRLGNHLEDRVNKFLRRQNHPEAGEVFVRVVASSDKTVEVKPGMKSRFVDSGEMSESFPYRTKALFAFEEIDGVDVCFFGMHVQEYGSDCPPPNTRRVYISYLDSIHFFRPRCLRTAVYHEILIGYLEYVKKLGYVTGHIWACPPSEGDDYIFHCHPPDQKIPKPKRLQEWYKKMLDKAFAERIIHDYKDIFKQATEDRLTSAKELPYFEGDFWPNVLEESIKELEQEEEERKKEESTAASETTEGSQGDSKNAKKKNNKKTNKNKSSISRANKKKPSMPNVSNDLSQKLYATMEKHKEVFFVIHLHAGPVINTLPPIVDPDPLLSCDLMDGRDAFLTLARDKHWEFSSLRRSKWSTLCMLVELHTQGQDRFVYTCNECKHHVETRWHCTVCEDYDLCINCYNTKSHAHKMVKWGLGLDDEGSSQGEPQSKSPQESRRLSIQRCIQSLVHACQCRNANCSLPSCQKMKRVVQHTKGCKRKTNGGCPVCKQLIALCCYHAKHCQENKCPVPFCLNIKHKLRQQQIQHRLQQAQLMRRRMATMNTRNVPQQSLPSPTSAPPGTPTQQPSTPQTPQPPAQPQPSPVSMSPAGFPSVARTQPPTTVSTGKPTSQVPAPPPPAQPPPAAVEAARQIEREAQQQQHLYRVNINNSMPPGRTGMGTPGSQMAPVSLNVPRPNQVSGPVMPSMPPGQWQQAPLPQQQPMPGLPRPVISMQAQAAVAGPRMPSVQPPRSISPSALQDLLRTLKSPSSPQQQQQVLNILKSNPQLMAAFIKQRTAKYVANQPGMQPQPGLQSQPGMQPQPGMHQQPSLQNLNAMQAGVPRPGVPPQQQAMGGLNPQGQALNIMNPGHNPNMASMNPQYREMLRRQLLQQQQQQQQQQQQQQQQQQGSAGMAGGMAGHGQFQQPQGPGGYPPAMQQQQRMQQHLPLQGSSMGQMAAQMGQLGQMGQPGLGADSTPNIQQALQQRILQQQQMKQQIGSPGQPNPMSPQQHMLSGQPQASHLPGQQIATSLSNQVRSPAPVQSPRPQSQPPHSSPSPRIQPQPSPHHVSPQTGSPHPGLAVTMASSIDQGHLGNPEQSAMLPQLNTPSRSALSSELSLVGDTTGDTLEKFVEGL

Homo sapiens = species on record: Homo sapiens; assay: Selectivity ratio of IC50 for CREBBP bromodomain to IC50 for human BRD4 bromodomain 1 (unknown origin)
How it was run: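 IC50 ratio, both values from AlphaScreen peptide displacement (protein and peptide 50 nM each, duplicates, sigmoidal fit). BRD4(1) used biotinylated tetra-acetylated H4 peptide (SGRGK(Ac)GGK(Ac)GLGK(Ac)GGAK(Ac)RHRK-biotin); CREBBP used biotinylated H3K56Ac peptide.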

MV4-11 = assay: Cytotoxicity against human MV4-11 cells after 72 hrs by MTS assay; type: functional, cell-based; details: MV4-11, 72 h

| SMILES | IC50 (U2OS) | IC50 (HeLa) | IC50 [3] | IC50 (CREB-binding protein) | other results |
| --- | --- | --- | --- | --- | --- |
| Cc1noc(C)c1-c1cc(O)cc(C(O)c2ccccc2)c1 (racemic) | > 100000 nM | > 100000 nM |  |  | IC50 (A549): > 10000 nM; Activity (NCI-H1975 [1]): Active; IC50 (NCI-H1975 [2]): > 10000 nM |
| CCOc1cc(-c2c(C)noc2C)cc(C(O)c2ccccc2)c1 (stereo not given) |  |  | 640 nM | 4100 nM | Ratio IC50 (Homo sapiens): 6 |
| CCOc1cc(-c2c(C)noc2C)cc(C(C)O)c1 (stereo not given) |  |  |  |  | Ratio IC50 (Homo sapiens): 6 |
| CC(=O)Oc1cc(-c2c(C)noc2C)cc(C(O)c2ccccc2)c1 (racemic) | > 100000 nM | > 100000 nM |  | 2480 nM | IC50 (A549): > 10000 nM; Activity (NCI-H1975 [1]): Active; IC50 (NCI-H1975 [2]): > 10000 nM |
| COCCOc1cc(-c2c(C)noc2C)cc(C(O)c2ccccc2)c1 (stereo not given) |  |  | 1380 nM | 2070 nM |  |
| Cc1noc(C)c1-c1cc(O)cc(C(=O)c2ccccc2)c1 |  |  | 544 nM |  |  |
| Cc1noc(C)c1-c1cc(OCCO)cc(C(O)c2ccccc2)c1 (stereo not given) |  |  | 1170 nM | 2810 nM |  |
| COc1cc(-c2c(C)noc2C)cc(C(O)c2ccccc2)c1 (stereo not given) |  |  | 1360 nM | 3960 nM |  |
| Cc1sc2c(c1C)C(c1ccc(Cl)cc1)=N[C@@H](CC(=O)OC(C)(C)C)c1nnc(C)n1-2 | > 100000 nM | > 100000 nM |  |  | IC50 (MV4-11): 242 nM |
